Common to all, as to format: functional
Assay [1] has as its system Salmonella. Kind of assay: Minimum inhibitory concentration against aerobic organism Salmonella strain 3860. The method in brief:
(§1)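 Agar-dilution MIC in µg/mL against aerobic bacterial strains on tryptocase soy agar, with inoculum applied as spots. Most series used 10^5 cfu per spot, and a later series used 10^4 cfu per spot. In some tables, footnoted strains were instead tested on Mueller-Hinton or nutrient agar. β-Lactamase-producing strains are flagged.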

Assay [2] concerns Klebsiella aerogenes. As to the kind of experiment: Minimum inhibitory concentration against aerobic organism Enterobacter aerogenes strain 2828. The method in brief:
as §1

In assay [3] the test system is Staphylococcus aureus. Kind of assay: Minimum inhibitory concentration against aerobic organism Staphylococcus aureus strain 2865. The method in brief:
as §1

The test system of assay [4] is Pseudomonas aeruginosa. As to the kind of experiment: Minimum inhibitory concentration against aerobic organism Pseudomonas aeruginosa strain 2835. Summed up:
as §1

Assay [5] deals with Staphylococcus aureus. Kind of assay: Minimum inhibitory concentration against aerobic organism Staphylococcus aureus strain 2868. As to conditions: Staphylococcus aureus; read-out: MIC. The method in brief:
as §1

The test system of assay [6] is Proteus vulgaris. As to the kind of experiment: Minimum inhibitory concentration against aerobic organism Proteus vulgaris strain 2829. As to conditions: Proteus vulgaris; read-out: MIC. Summed up: as §1
Assay [7] deals with Morganella morganii. Kind of assay: Minimum inhibitory concentration against aerobic organism Morganella morganii strain 2833. As to conditions: Morganella morganii; read-out: MIC. The method in brief: as §1
Assay [8] relates to Klebsiella pneumoniae. Kind of assay: Minimum inhibitory concentration against aerobic organism Klebsiella pneumoniae strain 4005. Summed up: as §1
Assay [9] concerns Enterobacter cloacae. As to the kind of experiment: Minimum inhibitory concentration against aerobic organism Enterobacter cloacae strain 2646. As to conditions: Enterobacter cloacae; read-out: MIC. Summed up:
as §1

The subject of assay [10] is Proteus mirabilis. As to the kind of experiment: Minimum inhibitory concentration against aerobic organism Proteus mirabilis strain 2830. As to conditions: Proteus mirabilis; read-out: MIC. Summed up:
as §1

For assay [11], the system named is Enterococcus faecalis. Kind of assay: Minimum inhibitory concentration against aerobic organism Streptococcus faecalis strain 2864. Summed up:
as §1

Assay [12] deals with Escherichia coli. Kind of assay: MIC against aerobic organism Escherichia coli strain 2891. As to conditions: Escherichia coli; read-out: MIC. Summed up: as §1
Assay [13] has as its system Streptococcus pyogenes. Kind of assay: Minimum inhibitory concentration against aerobic organism Streptococcus pyogenes strain 3124. As to conditions: Streptococcus pyogenes; read-out: MIC. The method in brief: as §1
In assay [14] the test system is Klebsiella aerogenes. Kind of assay: Minimum inhibitory concentration against aerobic organism Enterobacter aerogenes strain 2906. As to conditions: Klebsiella aerogenes; read-out: MIC. The method in brief:
as §1

A short description of assay [15]: Minimum inhibitory concentration against aerobic organism Salmonella schottmuelleri strain 2837. As to conditions: Salmonella; read-out: MIC. The method in brief: as §1
The test system of assay [16] is Serratia marcescens. Kind of assay: Minimum inhibitory concentration against aerobic organism Serratia marcescens strain 2852. As to conditions: Serratia marcescens; read-out: MIC. The method in brief:
as §1

For assay [17], the system named is Shigella. As to the kind of experiment: Minimum inhibitory concentration against aerobic organism Shigella species strain 2880. As to conditions: Shigella; read-out: MIC. The method in brief:
as §1

Assay [18] relates to Klebsiella pneumoniae. As to the kind of experiment: Minimum inhibitory concentration against aerobic organism Klebsiella pneumoniae strain 2882. As to conditions: Klebsiella pneumoniae; read-out: MIC. Summed up:
as §1

Structures are written as SMILES. Converted amounts (≈) assume the structure as drawn.

For `O=C([O-])CSc1nnc(SCC2=C(C(=O)[O-])N3C(=O)[C@@H](Nc4cc[n+](Cc5ccccc5)cc4)[C@H]3SC2)s1.[Na+]`, the MIC in assay [1] is 0.25 µg/mL; in [2] it was 0.5 µg/mL; in assay [3], 1 µg/mL; in assay [4], 128 µg/mL; in assay [5], 4 µg/mL; in [6], < 0.125 µg/mL. Further, the MIC in assay [7] was 16 µg/mL; in [8], 1 µg/mL; in assay [9], 0.05 µg/mL; in assay [10], 64 µg/mL; in [11], > 128 µg/mL; in assay [12], < 0.125 µg/mL.
In the case of `O=C([O-])C1=C(Cl)CS[C@@H]2[C@H](Nc3cc[n+](Cc4ccccc4)cc3)C(=O)N12`, the MIC in assay [1] was 128 µg/mL (≈ 319 µM); in assay [2], 8 µg/mL (≈ 19.9 µM); in assay [3], 2 µg/mL (≈ 4.98 µM); in [4] it was > 128 µg/mL; in assay [5] it was 128 µg/mL (≈ 319 µM); in assay [6] it was < 0.125 µg/mL. The minimum inhibitory concentration (MIC) is > 128 µg/mL in assay [7]; 64 µg/mL (≈ 159 µM) in assay [8]; 4 µg/mL (≈ 9.95 µM) in assay [9]; > 128 µg/mL in assay [10]; > 128 µg/mL in [11]; 0.25 µg/mL (≈ 0.622 µM) in assay [12].
In the case of `CCOC(=S)SCC1=C(C(=O)[O-])N2C(=O)[C@@H](Nc3cc[n+](Cc4ccccc4)cc3)[C@H]2SC1`, the MIC was 4 µg/mL (≈ 7.97 µM) in [1]; > 128 µg/mL in [2]; 1 µg/mL (≈ 1.99 µM) in assay [3]; > 128 µg/mL in assay [4]; 4 µg/mL (≈ 7.97 µM) in assay [5]; 8 µg/mL (≈ 15.9 µM) in assay [6]. The MIC is > 128 µg/mL in assay [7]; > 128 µg/mL in assay [8]; 4 µg/mL (≈ 7.97 µM) in assay [9]; > 128 µg/mL in [10]; > 128 µg/mL in assay [11]; 1 µg/mL (≈ 1.99 µM) in assay [12].
`Cn1nnnc1SCC1=C(C(=O)[O-])N2C(=O)[C@@H](Nc3cc[n+](COCC(Cl)(Cl)Cl)cc3C(=O)[O-])[C@H]2SC1.[Na+]`: the MIC in assay [1], in assay [2], in assay [3], in assay [4], in assay [5] and in [6] was > 128 µg/mL in each case. The minimal inhibitory concentration (MIC) was > 128 µg/mL in assay [7]; > 128 µg/mL in [8]; > 128 µg/mL in assay [9]; > 128 µg/mL in assay [10]; > 128 µg/mL in assay [11]; 64 µg/mL in assay [12].
As for `Cn1nnnc1SCC1=C(C(=O)[O-])N2C(=O)[C@@H](Nc3cc[n+](Cc4ccc(F)cc4)cc3)[C@H]2SC1`, the MIC in [1] is 4 µg/mL (≈ 7.79 µM); in [2] it was 1 µg/mL (≈ 1.95 µM); in [3], 0.5 µg/mL (≈ 0.974 µM); in assay [4], > 128 µg/mL; in assay [5] it was 1 µg/mL (≈ 1.95 µM); in [6] it was 0.25 µg/mL (≈ 0.487 µM). Moreover, the MIC in assay [7] was 32 µg/mL (≈ 62.3 µM); in assay [8] it was 8 µg/mL (≈ 15.6 µM); in assay [9] it was 0.125 µg/mL (≈ 0.243 µM); in assay [10] it was 64 µg/mL (≈ 125 µM); in assay [11] it was 128 µg/mL (≈ 249 µM); in assay [12], < 0.06 µg/mL.
On to `Cn1nnnc1SCC1=C(C(=O)[O-])N2C(=O)[C@@H](Nc3cc[n+](COCC(Cl)(Cl)Cl)cc3C(=O)OC(C)(C)C)[C@H]2SC1`, for which the MIC in [1] is > 128 µg/mL; in assay [2] it was > 128 µg/mL; in assay [3], 128 µg/mL (≈ 192 µM); in [4], > 128 µg/mL; in [5], > 128 µg/mL; in assay [6] it was > 128 µg/mL. For the same compound, the MIC in assay [7] was > 128 µg/mL; in assay [8], > 128 µg/mL; in assay [9], > 128 µg/mL; in assay [10], > 128 µg/mL; in assay [11], > 128 µg/mL; in assay [12], 128 µg/mL (≈ 192 µM).
As to `O=C([O-])C1=C(CSc2cc[n+](Cc3ccccc3)cc2)CS[C@@H]2[C@H]([N-]c3cc[n+](Cc4ccccc4)cc3)C(=O)N12`, the MIC was 4 µg/mL (≈ 6.89 µM) in assay [1]; 1 µg/mL (≈ 1.72 µM) in [2]; < 0.06 µg/mL in [3]; > 128 µg/mL in assay [4]; 0.25 µg/mL (≈ 0.43 µM) in assay [5]; < 0.06 µg/mL in [6]. Further, the MIC in [7] was > 128 µg/mL; in [8], 32 µg/mL (≈ 55.1 µM); in assay [9] it was < 0.06 µg/mL; in assay [10], 128 µg/mL (≈ 220 µM); in [11], 64 µg/mL (≈ 110 µM); in assay [12], < 0.06 µg/mL.
With `Cc1c[n+](C)ccc1N[C@@H]1C(=O)N2C(C(=O)[O-])=C(CSc3nnnn3C)CS[C@H]12`, the MIC was 32 µg/mL (≈ 73.8 µM) in [13]; > 128 µg/mL in assay [4]; > 128 µg/mL in assay [5]; 1 µg/mL (≈ 2.31 µM) in assay [6]; 16 µg/mL (≈ 36.9 µM) in [7]; 8 µg/mL (≈ 18.5 µM) in assay [14]. Besides, the minimal inhibitory concentration (MIC) in assay [15] was 128 µg/mL (≈ 295 µM); in [9] it was 16 µg/mL (≈ 36.9 µM); in [16] it was > 128 µg/mL; in assay [10], 16 µg/mL (≈ 36.9 µM); in assay [11], > 128 µg/mL; in assay [17], 16 µg/mL (≈ 36.9 µM). Besides, the values for the minimal inhibitory concentration (MIC) in assay [18] and in assay [12] were 16 µg/mL (≈ 36.9 µM) and 8 µg/mL (≈ 18.5 µM), respectively.
`Cn1nnnc1SCC1=C(C(=O)[O-])N2C(=O)[C@@H](Nc3cc[n+](COCC(F)(F)F)cc3)[C@H]2SC1`: the MIC in [13] was < 0.06 µg/mL; in [4] it was > 128 µg/mL; in [5] it was 4 µg/mL (≈ 7.73 µM); in assay [6] it was 4 µg/mL (≈ 7.73 µM); in assay [7], > 128 µg/mL; in assay [14] it was 4 µg/mL (≈ 7.73 µM). Besides, the MIC in assay [15] is < 0.06 µg/mL; in assay [9], < 0.06 µg/mL; in assay [16], 128 µg/mL (≈ 247 µM); in [10], > 128 µg/mL; in assay [11], > 128 µg/mL; in assay [17], < 0.06 µg/mL. Also, the values for the MIC in [18] and in assay [12] were 1 µg/mL (≈ 1.93 µM) and < 0.06 µg/mL, respectively.
For the compound `CC1=C(C(=O)[O-])N2C(=O)[C@@H](Nc3cc[n+](Cc4ccccc4)cc3)[C@H]2SC1`, the MIC was 0.06 µg/mL (≈ 0.157 µM) in assay [13]; > 128 µg/mL in assay [4]; 64 µg/mL (≈ 168 µM) in assay [5]; > 128 µg/mL in assay [6]; > 128 µg/mL in assay [7]; 128 µg/mL (≈ 336 µM) in assay [14]. The MIC in assay [15] was 0.5 µg/mL (≈ 1.31 µM); in [9], 64 µg/mL (≈ 168 µM); in [16] it was > 128 µg/mL; in [10] it was > 128 µg/mL; in assay [11], 128 µg/mL (≈ 336 µM); in assay [17], 2 µg/mL (≈ 5.24 µM). Moreover, the MIC in [18] is 32 µg/mL (≈ 83.9 µM); in assay [12] it was 4 µg/mL (≈ 10.5 µM).
For the compound `COc1ccc(C[n+]2ccc(N[C@@H]3C(=O)N4C(C(=O)[O-])=C(CSc5nnnn5C)CS[C@H]34)cc2)cc1OC`, the MIC in assay [13] was 0.125 µg/mL (≈ 0.225 µM); in assay [4] it was > 64 µg/mL; in assay [5], 8 µg/mL (≈ 14.4 µM); in [6], 0.25 µg/mL (≈ 0.45 µM); in assay [7], 32 µg/mL (≈ 57.6 µM); in assay [14], 8 µg/mL (≈ 14.4 µM). Besides, the MIC was 0.5 µg/mL (≈ 0.9 µM) in [15]; 64 µg/mL (≈ 115 µM) in assay [9]; 64 µg/mL (≈ 115 µM) in [16]; > 64 µg/mL in assay [10]; > 64 µg/mL in assay [11]; 0.25 µg/mL (≈ 0.45 µM) in assay [17]. The MIC in assay [18] and in [12] was 0.5 µg/mL (≈ 0.9 µM) throughout.
As for `COC[n+]1ccc(N[C@@H]2C(=O)N3C(C(=O)[O-])=C(CSc4nnnn4C)CS[C@H]23)cc1`, the MIC is 0.125 µg/mL (≈ 0.278 µM) in assay [13]; > 128 µg/mL in assay [4]; 16 µg/mL (≈ 35.6 µM) in assay [5]; < 0.06 µg/mL in assay [6]; > 128 µg/mL in [7]; 64 µg/mL (≈ 142 µM) in assay [14]. In addition, the MIC was 1 µg/mL (≈ 2.22 µM) in [15]; 32 µg/mL (≈ 71.2 µM) in assay [9]; > 128 µg/mL in [16]; 64 µg/mL (≈ 142 µM) in assay [10]; > 128 µg/mL in assay [11]; 0.5 µg/mL (≈ 1.11 µM) in assay [17]. The MIC in assay [18] amounted to 1 µg/mL (≈ 2.22 µM); in assay [12], 0.125 µg/mL (≈ 0.278 µM).

Values taken from ChEMBL document CHEMBL1122046, “Quaternary heterocyclylamino beta-lactams: a generic alternative to the classical acylamino side chain” (1982).
